{"data": "Results collected from several papers", "mode": "inhibitor", "CHEK2": "Serine/threonine-protein kinase Chk2 (CHEK2, Homo sapiens, UniProt O96017)"}
{"Compound": "CCCS(=O)(=O)Nc1ccc(F)c(C(=O)c2c[nH]c3ncc(-c4ccc(Cl)cc4)cc23)c1F", "target": "CHEK2", "read-out": "enzyme activity", "tested at": "1 µM", "inhibition": "< 10%"}
{"Compound": "COc1cc2ncnc(Nc3ccc(Oc4ccccc4)cc3C)c2cc1OC", "target": "CHEK2", "read-out": "enzyme activity", "tested at": "1 µM", "inhibition": "83%"}
{"Compound": "CCN1CCN(Cc2ccc(NC(=O)c3ccc(C)c(Oc4ccnc5[nH]ccc45)c3)cc2C(F)(F)F)CC1", "target": "CHEK2", "read-out": "target engagement in cells", "method": "chemoproteomics", "cell line": "A-375", "tested at": "0.5 µM", "inhibition": "-16.3%"}
{"Compound": "CNC(=O)c1cc(Oc2ccc(NC(=O)Nc3ccc(Cl)c(C(F)(F)F)c3)cc2)ccn1", "target": "CHEK2", "read-out": "enzyme activity", "tested at": "0.3 µM", "inhibition": "-5%"}
{"Compound": "CCOc1cc(-c2nncn2C)ccc1Nc1ncc2cc(C)nc(NCC(C)(C)C)c2n1", "target": "CHEK2", "read-out": "enzyme activity", "method": "FRET", "tested at": "1 µM", "inhibition": "< 15%"}
{"Compound": "Cc1ncc([N+](=O)[O-])n1C(=NO)c1ccccc1C(F)(F)F", "target": "CHEK2", "read-out": "enzyme activity", "tested at": "10 µM", "inhibition": "17.1%"}
{"Compound": "CN(c1ncccc1CNc1nc(Nc2ccc3c(c2)CC(=O)N3)ncc1C(F)(F)F)S(C)(=O)=O", "target": "CHEK2", "read-out": "enzyme activity", "tested at": "1 µM", "inhibition": "33.1%"}
{"Compound": "COc1cc2ncnc(Nc3ccc(Oc4ccccc4)c(C)c3C)c2cc1OC", "target": "CHEK2", "read-out": "enzyme activity", "tested at": "1 µM", "inhibition": "36%"}
{"Compound": "CN1CC(Oc2cnc(C#N)cc2-c2ccn3nc(NC(=O)C4CC4)cc3c2)C1", "target": "CHEK2", "read-out": "enzyme activity", "tested at": "1 µM", "inhibition": "0%"}
{"Compound": "Cc1ccc(Nc2nccc(N(C)c3ccc4c(C)n(C)nc4c3)n2)cc1S(N)(=O)=O", "target": "Serine/threonine-protein kinase Chk2 (CHEK2, Homo sapiens, UniProt O96017, I157T)", "read-out": "enzyme activity", "tested at": "10 µM", "inhibition": "30%"}
{"Compound": "CSc1nc(C)c(-c2ccnc(Nc3ccc(N4CCOCC4)cc3)c2)[nH]1", "target": "CHEK2", "read-out": "enzyme activity", "tested at": "10 µM", "inhibition": "-5.4%"}
{"Compound": "CNc1cc(Oc2cc(C(=O)Nc3cc(N4CCN(C)CC4)cc(C(F)(F)F)c3)ccc2C)ncn1", "target": "CHEK2", "read-out": "target engagement in cells", "method": "chemoproteomics", "cell line": "Huh-7", "tested at": "1 µM", "inhibition": "-100%"}
{"Compound": "CNc1cccc2cc(C(=O)Nc3ccc(C(=O)O)cc3)c(=O)[nH]c12", "target": "CHEK2", "read-out": "enzyme activity", "tested at": "10 µM", "inhibition": "15%"}
{"Compound": "CN(C)C1CCN(CC#Cc2nn(C3CCCC3)c3nc(NCc4ccccc4)ncc23)C1 (centres unmarked)", "target": "CHEK2", "read-out": "enzyme activity", "method": "FRET", "tested at": "10 µM", "inhibition": "17%"}
